The series in a line: Toxicity liver stage against HepG2, at 10uM. The class given is cell-based. Also noted: test concentration 10 uM, cell line HepG2-A16-CD81EGFP. The conditions noted are these: human, HepG2-A16-CD81EGFP cells; read-out: INHIBITION
An outline of the steps: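 Uninfected HepG2-A16-CD81EGFP cells, 3 × 10^3 per well, 1536-well, plated on prespotted compound at 10 μM final, parasite-free screening media added to match infected plates; puromycin 10 μM positive, DMSO 0.5% negative; run in parallel with 48 h PbLuc assay at 37 °C, 5% CO2; viability by CellTiter-Glo luminescence, normalized to controls.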
As to `FC(F)(F)Sc1ccc(NCc2nnc(C3CC3)o2)cc1`, the cytotoxicity at 10 µM is 5.69%.
The same measure for `Cc1nc(C)n(CC2CCCN(CC(=O)Nc3c(C)n[nH]c3C)C2)n1` (centres undefined): 0.813%.
The same measure for `CC(C)n1cnnc1C1CCCN(S(=O)(=O)c2c[nH]cn2)C1` (centres undefined): -6.6%; for `CC1CN(C)c2ccccc2CN1C(=O)c1ccoc1` (centres undefined): -2.84%; for `Nc1nc2c(c(NC3CCCC3)n1)CCN(C(=O)C1CCOC1)CC2` (centres undefined): -129%.
For the molecule `c1coc(-c2nnc(CN(Cc3cccs3)CC3CCCO3)o2)c1` (centres undefined), the cytotoxicity at 10 µM came to 5.79%.
For `Cc1cc(C(=O)NCC2SCCc3ccccc32)no1` (centres undefined), the cytotoxicity at 10 µM is 3.41%.
Take `NC(=O)CN1CCCC(Cc2ccc(N)nn2)C1` (centres undefined): the cytotoxicity at 10 µM is -31.1%.
Under `CN(C)c1nc2c(c(N3CCc4ccccc4C3)n1)CCNC2` stands 10.9%.
For the molecule `Cc1cc(NC(=O)c2nc(N3CCCC3)ncc2Cl)nc(C(C)C)n1`, the cytotoxicity at 10 µM was determined as 69.3%.
The same measure for `CCOc1ccc(CC(=O)N2C[C@H](C3CC3)[C@@H](N)C2)cc1`: -7.76%.
For `Cc1cc(C)n(C2CN(CC(O)c3ccc(F)cc3)C2)n1` (centres undefined), the cytotoxicity at 10 µM was -13%.
Under `O=C1CCC2(CCCN(C(=O)c3cccnc3)CC2)N1` (centres undefined) stands 6.56%; under `COc1ccccc1N1CCN(Cc2ncc(C)c(OC)c2C)CC1=O`, 6.18%; under `CN(Cc1cc(C(C)(C)C)n[nH]1)C(=O)c1c[nH]nc1-c1cccc(F)c1`, -3.39%.
The same measure for `Cc1ccccc1C(=O)N1CC[C@@H]2CN(c3ncccn3)CCO[C@@H]2C1`: -72.4%.
The same measure for `Cc1cnn(CC2CCN(CC(O)c3ccccc3)CC2)c1` (centres undefined): -8.46%; for `Cc1ccc([C@@H]2CN(C(=O)c3ccsc3)C[C@H]2NC(=O)C2CC2)cc1`: 2.93%.
As to `CC(=O)c1cccc(NC(=O)c2cnc(N3CCN(C)CC3)nc2C)c1`, the cytotoxicity at 10 µM worked out at 4.28%.
Under `Cc1noc(CCNC(=O)c2ccc(Br)c(S(=O)(=O)N(C)C)c2)n1` stands 6.45%; under `Cc1csc2c(C3CCCN(C(=O)CCn4ccnc4)C3)nc(C)n12` (centres undefined), 16.9%; under `Cc1nc2c(c(NC(C)C)n1)CCN(Cc1cccnc1)CC2`, 6.4%.
In the case of `O=C(Nc1ccc(CN2CCOCC2)cc1)c1nccn2ccnc12`, the cytotoxicity at 10 µM is -8.3%.
Under `Cc1cc(CN2CCC(CNC(=O)c3noc4c3CCCC4)C2)[nH]n1` (centres undefined) stands -142%; under `CCN1CCO[C@@H]2CN(S(=O)(=O)c3cccs3)CC[C@@H]2C1`, 4.82%.
The same measure for `Fc1ccccc1CN1CCCN(c2ncnc3[nH]ccc23)CC1`: -5.86%; for `CN(C)c1cccc(C(=O)N2CCn3c(nnc3-c3ccccc3)C2)c1`: -0.375%; for `CC(C)Nc1nc2c(cc1C(=O)NCC1CC1)CCN(CC1CC1)CC2`: 46.5%.
For `Cn1ncc2c(N3CCC(CCO)CC3)nc(C(C)(C)C)nc21`, the cytotoxicity at 10 µM turned out to be 14.6%.
Under `CN(C)CC(=O)N1CCc2ncnc(-c3ccsc3)c2CC1` stands -12.3%; under `O=C(N1CCCC1)C12CC(CN1Cc1nccs1)C2`, -11.5%; under `Cc1cnn(CC2CCCN2Cc2coc(-c3ccccc3)n2)c1` (centres undefined), -5.26%.
Under `CC(C)C(=O)N1CC[C@H]2N(C)CC[C@@]2(C(=O)Nc2ccccc2)CC1` stands -107%; under `Cc1cc2c(=O)n(CC(=O)N3CCn4cccc4C3C(C)C)cnc2s1` (centres undefined), 3.77%.
The same measure for `CCOCC1CN(Cc2cnn(C)c2)Cc2cnn(C)c21` (centres undefined): -89.6%; for `CCC(C)NC(=O)c1ccc(CNC(=O)COC)cc1` (centres undefined): 10.7%; for `Cc1csc(C(=O)NCCn2nc(-n3cncn3)ccc2=O)c1`: 2.06%.
With `COC(=O)N1CCC(Nc2cccc(F)c2C(C)=O)C1` (centres undefined), the cytotoxicity at 10 µM came to 11.2%.
The same measure for `Cc1c(CNCc2nn(-c3ccccc3)c3c2CCC3)cc(C#N)n1C`: 13.3%.
